Compound activity from PubChem.
IDH1 mut inh – inhibitors of IDH1 R132H reductase, primary screen, biochemical, plate reader, single point | Isocitrate dehydrogenase [NADP] cytoplasmic (Homo sapiens), O75874 | diaphorase/resazurin fluorescence, 60 min | inhibition, % at 10 µM | hit rate 0.18% among 70,000 | AID 624101, 2012; in the data active = inhibition above about 34%; inconclusive = no clear call, values can overlap the other calls; inactive = below about 11%;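 note: 0% = DMSO and 100% = no enzyme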
Target sequence (O75874 whole entry R132H): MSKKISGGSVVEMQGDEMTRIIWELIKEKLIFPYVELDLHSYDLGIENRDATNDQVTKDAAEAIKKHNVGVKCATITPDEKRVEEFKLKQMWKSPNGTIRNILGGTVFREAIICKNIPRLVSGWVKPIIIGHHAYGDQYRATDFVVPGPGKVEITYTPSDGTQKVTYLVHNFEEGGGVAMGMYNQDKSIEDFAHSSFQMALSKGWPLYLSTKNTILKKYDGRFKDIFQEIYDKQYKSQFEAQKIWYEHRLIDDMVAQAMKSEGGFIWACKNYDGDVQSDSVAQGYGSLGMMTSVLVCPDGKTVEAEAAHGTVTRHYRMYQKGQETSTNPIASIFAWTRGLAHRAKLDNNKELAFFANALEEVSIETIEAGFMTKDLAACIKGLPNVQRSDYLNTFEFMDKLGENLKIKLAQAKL
KDM4C inh – inhibitors of GASC-1 (KDM4C) histone demethylase, primary screen, biochemical, single concentration HTS. GST-KDM4C 2-372, H3K9me3 peptide, LANCE TR-FRET. hit rate 0.15% among 96,000. AID 720574, 2013. inhibition, % at 12.5 µM;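 active = mean replicate inhibition above about 25%, with at least 55% of replicates also reaching it, limit read from the data, passing the limit was not always enough; inconclusive = only one of those two conditions met; inactive = neither condition met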
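System: N-terminal GST-fused human GASC-1 (KDM4C) fragment, residues 2-372 / Amount: 10 nM GST-KDM4C in enzyme reaction / Also added: H3K9me3 peptide with Fe(II)/2OG / Times: 30 min demethylation and 1 h detection at room temperature / Signal: LANCE TR-FRET / Read-out basis: Fall in 671/618 emission ratio as inhibition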
T cruzi growth-1 – T. cruzi intracellular proliferation inhibitors, primary screen, cell-based, beta-gal Tulahuen parasites, NIH3T3 host, luminescence. T. cruzi beta-gal in NIH3T3, GalScreen luminescence, 90 h. inhibition, % at 8.34 µM. hit rate 5.9% among 77,000. AID 624255, 2012;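 active = mean inhibition above about 93%, with at least 55% of replicates each passing it, limit read from the data, passing the limit was not always enough; inconclusive = only one of those two conditions holds; inactive = neither condition holds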
T cruzi growth-2 – T. cruzi intracellular proliferation inhibitors, confirmation, cell-based, NIH3T3 host, beta-gal parasite, luminescence, cherry-pick; T. cruzi beta-gal in NIH3T3, GalScreen luminescence, 90 h; inhibition, % at 8.35 µM; hit rate 72% among 5,600; shares compounds with T cruzi growth-1; AID 651739, 2012;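 active = mean replicate inhibition above about 95% and at least 55% of replicates individually reaching it, limit read from the data; inconclusive = only one of the two criteria is met; inactive = neither criterion is met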
T cruzi growth-3 – inhibitors of intracellular T. cruzi replication, confirmation, NIH3T3 host cells, beta-gal parasites, cherry-pick, set 2 | hit rate 21% among 5,600 | T. cruzi beta-gal in NIH3T3, GalScreen luminescence, 90 h | shares compounds with T cruzi growth-1 | inhibition, % at 2.09 µM;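 active = mean inhibition above about 95%, with at least 55% of replicates also reaching it, limit read from the data; inconclusive = meets just one of the two conditions; inactive = meets neither condition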;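 note: plate controls were neutral control median for no effect and positive control median for full effect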
3T3 cytotox – cytotoxicity in mouse NIH/3T3 fibroblasts, confirmation, cytotoxicity control for T. cruzi proliferation inhibitor project, cell-based, cherry-pick, single point. hit rate 14% among 5,600. shares compounds with T cruzi growth-1. AID 651742, 2012. cytotoxicity (signal decrease), % at 8.35 µM. NIH/3T3 viability, CellTiter-Glo ATP luminescence, 90 h;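 active = mean signal decrease across replicates above about 35% based on untreated-well scatter, with enough replicates individually passing, limit read from the data; inconclusive = no rule stated though some were filed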;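 note: 0% = median of neutral control wells and 100% = median of positive control wells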
3T3 cytotox 2 – NIH/3T3 fibroblast cytotoxicity, confirmation, cytotoxicity control, cell-based, cherry-pick, single point, set 2; shares compounds with T cruzi growth-1; NIH/3T3 viability, CellTiter-Glo ATP luminescence, 90 h; inhibition, % at 24.9 µM; hit rate 56% among 5,600; AID 651744, 2012;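 active = mean loss of cell viability signal at or above a set limit, and enough replicates individually reaching it; inconclusive = meets only the mean limit or only the replicate share; inactive = meets neither condition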;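 note: 0% = median of neutral control wells and 100% = median of positive control wells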
* hit, by the source's call; u = inconclusive; x = no result given. Shown is part of a subset that was picked to be rich in hits.

SMILES | IDH1 mut inh | KDM4C inh | T cruzi growth-1 | T cruzi growth-2 | T cruzi growth-3 | 3T3 cytotox | 3T3 cytotox 2
Cc1ccc(S(=O)(=O)N(C)C[C@H]2OCCCC[C@H](C)Oc3ccc(NC(=O)Nc4ccccc4)cc3C(=O)N([C@@H](C)CO)C[C@H]2C)cc1 | -6 | 13 | -17 | x | x | x | x
Cc1ccc(S(=O)(=O)N(C)C[C@H]2OCCCC[C@@H](C)Oc3ccc(NC(=O)Nc4ccc(C(F)(F)F)cc4)cc3C(=O)N([C@@H](C)CO)C[C@@H]2C)cc1 | x | 0 | x | x | x | x | x
CN1C(=O)c2cc(NC(=O)c3ccc(F)c(F)c3)ccc2OC[C@H]2O[C@@H](CC(=O)N[C@@H]3CCN(Cc4ccccc4)C3)CC[C@@H]21 | x | -2 | 98* | 61 | 74 | -2 | 7
Cc1ccc(S(=O)(=O)Nc2ccc3c(c2)C(=O)N([C@@H](C)CO)C[C@H](C)[C@@H](CN(C)S(=O)(=O)c2ccccc2)OCCCC[C@H](C)O3)cc1 | x | 0 | 102* | 109* | 78 | 7 | -7
C[C@H]1CN([C@@H](C)CO)C(=O)CCCn2nncc2CO[C@@H]1CN(C)Cc1ccc(C(=O)O)cc1 | 3 | 3 | x | x | x | x | x
CCC(C)C(OC1OC(C)C(O)C(O)C1O)C(C)C(=O)C(C)/C=C(\C)CC(C)C(O)C(C)C(=O)O (stereo not given) | 5 | x | x | x | x | x | x
COc1ccc(NC(=O)N2CCCCN3[C@H](CO)[C@@H](c4ccc(C#Cc5ccccn5)cc4)[C@@H]3C2)cc1 | x | -2 | u | 111* | 92 | -3 | 14
CCCNC(=O)N(C)C[C@H]1Oc2cc(-c3cccnc3)ccc2S(=O)(=O)N([C@H](C)CO)C[C@H]1C | 0 | 1 | -4 | x | x | x | x
C[C@H](CO)N1C[C@H](C)[C@@H](CN(C)Cc2cccnc2)Oc2cc(-c3ccccc3)ccc2S1(=O)=O | x | -2 | 84 | x | x | x | x
COc1ccc(-c2ccc3c(c2)O[C@@H](CN(C)C(=O)c2ccccc2F)[C@@H](C)CN([C@H](C)CO)S3(=O)=O)cc1 | -2 | -4 | 86 | x | x | x | x
COc1cc(OC)c(NC(=O)CSc2nnc(C)s2)cc1Cl | -2 | x | x | x | x | x | x
Cc1ccc(S(=O)(=O)N2CC[C@@H]3[C@@H](CO)Nc4ccc(C#Cc5cccc(F)c5)cc4[C@@H]32)cc1 | x | -1 | 99* | 101* | 108* | 39* | 57*
C/C=C/c1ccc2c(c1)O[C@@H](CN(C)C(=O)NCCC)[C@@H](C)CN([C@H](C)CO)S2(=O)=O | 0 | -1 | x | x | x | x | x
CN1C(=O)c2cc(NC(=O)c3ccc(F)c(F)c3)ccc2OC[C@@H]2O[C@@H](CC(=O)N[C@@H]3CCN(Cc4ccccc4)C3)CC[C@H]21 | x | -3 | 101* | 108* | 64 | 1 | 0
CCOC(=O)c1c(-c2ccccc2)csc1NC(=O)Cn1c(=O)oc2ccccc21 | 0 | x | x | x | x | x | x
Cc1c(Br)c([N+](=O)[O-])nn1CC(=O)Nc1cc(F)ccc1F | -1 | x | x | x | x | x | x
C[C@@H]1CN([C@H](C)CO)S(=O)(=O)c2ccc(C#C[C@@H](C)O)cc2O[C@H]1CN(C)Cc1cccnc1 | 7 | x | 88 | x | x | x | x
COc1cccc(-c2ccc([C@H]3[C@H]4CN(S(=O)(=O)c5cccs5)CCCCN4[C@H]3CO)cc2)c1 | x | -1 | 75 | x | x | x | x
COCC(=O)N1CCCCN2[C@H](C1)[C@H](c1ccc(C#Cc3ccc(OC)cc3)cc1)[C@@H]2CO | x | -1 | 105* | 95* | 36 | 20 | 89*
C[C@@H]1CN([C@@H](C)CO)C(=O)c2cc(N(C)C)ccc2O[C@@H](C)CCCCO[C@@H]1CN(C)C(=O)CCCN(C)C | -3 | 0 | 17 | x | x | x | x
CC(=O)Nc1ccc(C(=O)Nc2ccc(S(=O)(=O)Nc3nccs3)cc2)cc1 | 0 | x | x | x | x | x | x
COc1ccccc1NC(=O)Cn1cnc2scc(-c3cccc([N+](=O)[O-])c3)c2c1=O | 0 | x | x | x | x | x | x
COc1ccc(S(=O)(=O)N(C)CC(=O)Nc2ccc(I)cc2)cc1OC | 0 | x | x | x | x | x | x
